Mdm2 ligase inh: MDM2-luciferase reporter signal enhancers, primary screen, MDM2 E3 ligase inhibitor project, cell-based, luminescence, 1536-well. E3 ubiquitin-protein ligase Mdm2 (Homo sapiens), Q00987. cell-based MDM2 ubiquitination luciferase reporter, 2 h; 0 = plate control, 100 = twice control, blank-subtracted. signal enhancement, % at 5 µM. 210,000 compounds, 0.11% hits. AID 1230, 2008;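 active means signal enhancement of 30% or more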;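 further: luminescence tracks abundance of the self-degrading MDM2-luciferase fusion protein; higher signal means inhibition of MDM2 E3 ligase activity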
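Test system: mammalian cells stably expressing self-ubiquitinating, self-degrading MDM2 E3–luciferase fusion; Amount: 2000 cells in each well; Medium: DMEM; Schedule: 4 h settle plus 2 h compound, 37 °C; Technique: SteadyLite luciferase luminescence after 15 min room-temperature reagent incubation; Benchmarks: plate control and blank wells.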
PKD1 inh: inhibitors of human PKD1 kinase, biochemical, fluorescence polarization; PKD1 kinase fluorescence polarization assay; AID 797, 2007; Serine/threonine-protein kinase D1 (Homo sapiens), Q15139; inhibition, % (test concentration not listed); 200,000 compounds, 0.056% hits; in the data active means inhibition above about 50%
Redox H2O2 prof: compounds producing H2O2 with reducing agent – biochemical, NIH compound library profiling, artefact control for MLSCN library redox annotation, primary screen | DTT-dependent redox cycling H2O2, phenol red/HRP absorbance; 100% = 100 µM peroxide control, 0% = buffer | 200,000 compounds, 0.03% hits | activation, % at 10 µM;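 active means activation of at least 50% relative to the plate's high and low controls in the primary single-dose screen; inactive means activation below 50%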;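 further: compound incubated with DTT at 0.8 mM final as the reducing agent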
p97 inhibitor: inhibitors of human p97 ATPase, primary screen, biochemical. Transitional endoplasmic reticulum ATPase (Homo sapiens), P55072. recombinant p97 ATPase, Kinase-Glo ATP luminescence, 3 h. AID 1481, 2009. inhibition, % at 8 µM. 220,000 compounds, 0.42% hits; in the data active means inhibition above about 15%
Target sequence (P55072 whole entry, looked up): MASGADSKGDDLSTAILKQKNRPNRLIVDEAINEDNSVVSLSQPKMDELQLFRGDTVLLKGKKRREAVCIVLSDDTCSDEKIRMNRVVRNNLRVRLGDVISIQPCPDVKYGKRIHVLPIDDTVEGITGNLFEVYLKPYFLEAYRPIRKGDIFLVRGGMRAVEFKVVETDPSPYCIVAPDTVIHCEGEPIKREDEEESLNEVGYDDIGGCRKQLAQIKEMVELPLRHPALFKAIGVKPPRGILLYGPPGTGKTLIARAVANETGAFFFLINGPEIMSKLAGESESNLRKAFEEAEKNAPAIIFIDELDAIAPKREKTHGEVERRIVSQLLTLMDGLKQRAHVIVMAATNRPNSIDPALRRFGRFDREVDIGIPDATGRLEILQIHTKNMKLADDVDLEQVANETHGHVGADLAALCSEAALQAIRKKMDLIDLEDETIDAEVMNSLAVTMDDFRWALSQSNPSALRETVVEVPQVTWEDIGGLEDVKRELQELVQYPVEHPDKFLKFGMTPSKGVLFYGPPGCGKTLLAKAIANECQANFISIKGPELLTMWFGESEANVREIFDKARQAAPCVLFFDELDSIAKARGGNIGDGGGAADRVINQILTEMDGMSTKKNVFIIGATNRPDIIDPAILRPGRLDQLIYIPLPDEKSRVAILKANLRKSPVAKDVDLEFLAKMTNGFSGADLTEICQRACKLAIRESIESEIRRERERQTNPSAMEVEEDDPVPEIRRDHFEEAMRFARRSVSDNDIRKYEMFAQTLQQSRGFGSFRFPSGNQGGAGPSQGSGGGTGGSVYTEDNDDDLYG
ROMK mod: ROMK potassium channel modulators, primary screen, cell-based, thallium flux, MLSMR library; B-score at 10 µM; AID 1918, 2009; ATP-sensitive inward rectifier potassium channel 1 (Homo sapiens), P48048; Tet-inducible ROMK, thallium flux fluorescence; actives lie on both sides; 130,000 compounds, 2% hits;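 active means signal ratio slope over the read window, or its plate-corrected B-score, at least 3 SD from the plate mean, either direction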;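 further: B-score of the F/F0 ratio slope over 7 to 12 s after thallium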
KCC2 mod: KCC2 cotransporter modulators, thallium flux, primary screen, cell-based, HEK293 KCC2, FluoZin-2 fluorescence, MLSMR. AID 1456, 2008. 190,000 compounds, 2.2% hits. Solute carrier family 12 member 5 (Homo sapiens), Q9H2X9. B-score of Tl+ flux slope (higher = more flux/activation; lower = inhibition) at 10 µM. KCC2 cells, thallium flux FluoZin-2 fluorescence;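 active means thallium flux slope and its plate-corrected score both differing from the plate sample mean at a set confidence after two filtering rounds, in either direction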;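 further: slope of fluorescence scaled to starting intensity during 10 to 20 s after thallium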
ROMK hit retest: ROMK channel modulator hit retest, confirmation, cell-based, thallium flux, duplicate, resupplied hits | shares compounds with ROMK mod | fluorescence ratio; active compounds read low | normalized thallium flux (F/F0 slope) at 10 µM | 3,000 compounds, 54% hits | AID 1917, 2009;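 active means Flux at 10 µM at least 3 SD below or above vehicle control mean in one or both replicates; inconclusive means no clear call, values can overlap the other calls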
Hits are given with their value; 0 = inactive; ? = inconclusive; - = not tested or not shown. The list is not random: actives were taken first. Their share in the collection is about 3.4%.

SMILES	Mdm2 ligase inh	PKD1 inh	Redox H2O2 prof	p97 inhibitor	ROMK mod	KCC2 mod	ROMK hit retest
CC(C)CC(C(=O)N1CCc2ccccc2C1)N1C(=O)c2ccccc2C1=O (stereo not given)	0	0	0	0	-3.5	0	0.057
N#Cc1c(NCCN)nc(-c2ccccc2)c2c1CCCC2	0	0	0	0	-4.04	-	0.05
N=c1n(Cc2ccccc2)c2ccccc2n1CC(O)c1ccco1 (stereo not given)	0	0	0	0	-2.5	-	0.061
Cc1ccc(C)c(N2CCN(S(=O)(=O)c3ccc4[nH]c(=O)c(=O)[nH]c4c3)CC2)c1	0	0	0	0	3.86	0	?
O=C(COc1ccc(Cl)cc1[N+](=O)[O-])N1CCCCCC1	0	0	0	0	-1.79	0	?
O=C1N/C(=C/c2ccco2)C(=O)N1Cc1ccccc1F	0	0	0	0	0	0	-
O=C(CSCc1ccc(Cl)cc1)Nc1ccccc1C(=O)N1CCOCC1	0	0	0	0	-	0	-
NC(=O)C1CCN(c2ncnc3c2c(-c2ccccc2)cn3-c2ccccc2)CC1	0	0	0	0	-	0	0.0635
Cc1cc(C)c2nc(-c3ccccn3)cc(C(=O)Nc3cc(C)on3)c2c1	0	0	0	0	0	-	-
COc1ccc(/C=N/NC(=O)CN2CCSCC2)cc1C	0	0	0	0	0	0	-
COc1ccc(NC(=O)c2ccccc2C)c(OC)c1	0	0	0	0	-	0	-
COc1ccc(OC)c(C2CC(c3c(-c4ccccc4)c4cc(Cl)ccc4[nH]c3=O)=NN2S(C)(=O)=O)c1 (stereo not given)	0	0	0	0	-	0	?
O=C(Nc1ccc(N2CCOCC2)cc1)c1c(F)cccc1Cl	0	0	0	0	0	0	-
N#C/C(=C\c1ccc(Cl)c([N+](=O)[O-])c1)c1ccccn1	0	0	0	0	-6.9	0	0.053
CN(Cc1ccc(Cl)cc1)C(=O)CCl	0	0	0	0	-4.7	0	?
COCCCNC(=O)C1CCC(CNS(=O)(=O)c2ccc(Cl)cc2)CC1 (stereo not given)	0	0	0	0	-	0	0
COc1cccc2cc(-c3nc(-c4cccs4)cs3)c(=O)oc12	0	0	0	0	0	-	-
O=C1ON=C(c2ccc(Cl)cc2)/C1=C/c1ccc(O)cc1	0	0	0	0	0	0	-
CCOC(=O)/C(C#N)=C\c1ccc(N2CCN(C/C=C/c3ccccc3)CC2)cc1	0	0	0	0	-	0	-
COc1cc(-c2nc3cnccn3c2Nc2ccccc2)ccc1O	0	0	0	0	-	0	-
O=c1[nH]c2ccc(Cl)cc2c(=O)n1Cc1ccco1	0	0	0	0	0	0	-
COc1ccc(C(CNC(=O)c2cc3ccccc3cc2OC)N2CCCC2)cc1 (stereo not given)	0	0	0	0	-3.1	0	0.0619
COc1ccc(NC(=O)/C(Cl)=C(/Cl)S(=O)(=O)Cc2ccc(C)cc2)cn1	0	0	0	0	-3.8	0	?
O=C(COC(=O)Cc1ccsc1)Nc1ccccc1	0	0	0	0	0	0	-
COc1ccc(C=C2C(=O)c3ccccc3C2=O)cc1O	0	0	0	0	0	0	-
SMILES	Mdm2 ligase inh	PKD1 inh	Redox H2O2 prof	p97 inhibitor	ROMK mod	KCC2 mod	ROMK hit retest
CC(C)c1onc(C(=O)N2CCCCCC2)c1[N+](=O)[O-]	0	0	0	0	0	0	-
Cc1ccc(/C=N/Nc2nc(N3CCCCC3)nc(N3CCCCC3)n2)o1	0	0	0	0	0	0	-
CC(C)N1C/C(=C/c2cccnc2)C(=O)/C(=C/c2cccnc2)C1	0	0	0	0	0	0	-
Cc1ccccc1N(CC(=O)NC1CCCC1)C(=O)c1csnn1	0	0	0	0	1.3	0	?
O=C(Nc1cc(S(=O)(=O)N2CCOCC2)ccc1O)c1ccc(NS(=O)(=O)c2ccc(Cl)s2)cc1	0	0	0	0	0	0	-
CCCS(=O)(=O)c1c(S(=O)(=O)CCC)c2cnccn2c1C(=O)c1ccc(CC)cc1	0	0	0	0	-4.1	0	0.066
CC1(C)CC(CC(=O)O)(c2ccccc2)CCO1 (stereo not given)	0	0	0	0	-	0	0
COc1cc(NCCCCCCCN)c2ncccc2c1	0	0	0	0	-5.06	0	0.0621
CC1=CC(C)(C)N(S(=O)(=O)c2ccc(C)cc2)c2ccccc21	0	0	0	0	3.2	0	0
CCOc1cc(Br)c(C=O)cc1OCC	0	0	0	0	2.9	0	0.1
O=C(CCCn1c(=O)[nH]c2cc(Cl)ccc2c1=O)NCCCN1CCCC1	0	0	0	0	0	0	-
O=C(c1cccc2ccccc12)N1CCN(CC2CC=CCC2)CC1 (stereo not given)	0	0	0	0	-2.6	-	0.059
C#CC(C)(CC)NC(=O)c1cc2cccc(CC=C)c2oc1=O (stereo not given)	0	0	0	0	0	0	-
O=C(c1ccncc1)c1ccc(N2CCN(C3CC(=O)N(Cc4ccccc4)C3=O)CC2)cc1 (stereo not given)	0	0	0	0	-4	-	?
Cn1c(-c2sc3cc(C(F)(F)F)cnc3c2-c2ccccn2)n[nH]c1=S	0	0	0	0	0	0	-
CCN(CC)c1ccc(/C=c2\sc3nc4ccccc4n3c2=O)c(O)c1	0	0	0	0	-4.8	0	0.03
COc1cnc(N(C)C)nc1Sc1cccc(Cl)c1	0	0	0	0	0	0	-
CC(C)CC(=O)/C(=C\c1ccc(Cl)cc1Cl)n1cncn1	0	0	0	0	-7.1	0	0.046
CS(=O)(=O)Nc1ccc(C(=O)NCCC2=CCCCC2)cc1	0	0	0	0	-	0	-
Cc1ccc(CN2C(=O)/C(=C\c3ccc(C(=O)NCc4cccnc4)cc3)Oc3ccccc32)cc1	0	0	0	0	-	0	-
C/C=C/c1ccc(OCC(=O)OCc2csc(Nc3ccc(C)cc3)n2)c(OC)c1	0	0	0	0	-2.61	0	0.0648
O=C(c1ccccc1)N1CCN(C(=O)C23CC4CC(CC(C4)C2)C3)CC1	0	0	0	0	-	-	-
COC(=O)/C=C1\C(=O)N(c2nc3ccccc3s2)C(=S)N1c1ccc(F)cc1	0	0	0	0	-2.8	-	0.064
